Measurements from different studies.
Protocols differ between the studies behind these lines.
Target: Peroxisome proliferator-activated receptor alpha (PPARA, Homo sapiens, UniProt Q07869)
One construct used (Q07869 1-468): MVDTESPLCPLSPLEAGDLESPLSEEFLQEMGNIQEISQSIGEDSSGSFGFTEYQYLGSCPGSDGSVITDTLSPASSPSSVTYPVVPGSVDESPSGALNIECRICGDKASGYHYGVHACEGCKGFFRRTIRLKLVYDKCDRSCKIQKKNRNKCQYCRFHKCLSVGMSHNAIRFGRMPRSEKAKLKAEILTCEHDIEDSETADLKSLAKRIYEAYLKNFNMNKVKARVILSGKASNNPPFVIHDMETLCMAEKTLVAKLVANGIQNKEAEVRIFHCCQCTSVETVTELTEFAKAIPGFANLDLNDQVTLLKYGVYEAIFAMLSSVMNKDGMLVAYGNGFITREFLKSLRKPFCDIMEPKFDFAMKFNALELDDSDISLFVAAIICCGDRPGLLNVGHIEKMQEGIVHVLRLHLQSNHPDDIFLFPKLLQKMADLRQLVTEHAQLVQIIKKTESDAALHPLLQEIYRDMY

assay	quantity	result	SMILES
enzyme activity in cells, inhibitor	IC50	> 2 µM	O=C(Nc1ccc(CCF)cc1)c1cc([N+](=O)[O-])ccc1Cl
reporter gene, agonist, luciferase	EC50	47.1 µM	CC(C)(Oc1ccc(C(=O)c2ccc(Cl)cc2)cc1)C(=O)O
reporter gene, agonist, luciferase	EC50	58 µM	Cc1ccc(C)c(OCCCC(C)(C)C(=O)O)c1
ligand displacement, TR-FRET	IC50	11.9 µM	O=C(Nc1ccc(Oc2ncccn2)cc1C(=O)O)c1ccc(Cl)cc1Cl
reporter gene, agonist, luciferase	EC50	0.99 µM	CCCCCC#CCC#CCC#CCC#CCCCC(=O)O
enzyme activity in cells, inhibitor	IC50	> 2 µM	O=C(Nc1ccc(OCCF)cc1)c1cc([N+](=O)[O-])ccc1Cl
ligand displacement, TR-FRET	Ki	3.38 µM	C=CCc1ccc(O)c(-c2cc(CC=C)ccc2O)c1
ligand displacement, TR-FRET	Ki	0.594 µM	Cc1c(C)n(Cc2ccc(-c3ccccc3C(=O)O)cc2)c2ccc(C(=O)N[C@@H](C)c3ccc(C(C)(C)C)cc3)cc12
ligand displacement, TR-FRET	Ki	3.3 µM	CC1(C)C=Cc2c(cc3oc(-c4ccccc4)c(O)c(=O)c3c2O)O1
ligand displacement, TR-FRET	Ki	4.6 µM	C=CCc1ccc(O)c(-c2ccc(O)c(CC=C)c2)c1
